A short description of series [1]: AUC infinity in Sprague-Dawley rat at 1 mg/kg, po measured up to 8 hrs by LC-MS/MS analysis. Also on record: route oral, dose 1 mg/kg, time <=8. It counts as ADME, organism-based. To be noted: in vivo.
The nature of series [2]: Bioavailability in Sprague-Dawley rat at 1 mg/kg, iv measured up to 8 hrs by LC-MS/MS analysis. It counts as ADME, organism-based. Particulars: in vivo. The method in brief:
(§1)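 Male Sprague Dawley rats (7 weeks old, n = 2) given compound in 10% DMSO/0.1 M phosphate pH 8.5, i.v. or p.o. Caudal-vein blood at 5 min (i.v.), 15, 30 min, 1, 2, 4, 8 h; plasma precipitated with acetonitrile/IS, LC-MS/MS. Non-compartmental analysis; bioavailability = AUC∞(p.o.)/AUC∞(i.v.).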

A short description of series [3]: Total clearance in Sprague-Dawley rat at 1 mg/kg, iv measured up to 8 hrs by LC-MS/MS analysis. In kind it is ADME, organism-based. To be noted: in vivo. The method in brief: as §1
Series [4] addresses Transthyretin (Homo sapiens, UniProt P02766, V50M). In words: Inhibition of acid-mediated aggregation of TTR V30M mutant (unknown origin) expressed in Escherichia coli pretreated for 30 mins at pH 7 followed by protein dilution in acetate buffer and further incubated for 96 hrs at pH 4.6 by thioflavin-T fluorescence assay.
Series [5] is described as follows: Elimination half life in Sprague-Dawley rat at 1 mg/kg, po measured up to 8 hrs by LC-MS/MS analysis. Particulars: in vivo, read-out: beta t1/2 (converted). It counts as ADME, organism-based. The method in brief: as §1
Series [6] is described as follows: Metabolic stability in Sprague-Dawley rat liver microsomes assessed as residual rate at 1 uM measured after 30 mins by LC-MS/MS analysis. To be noted: read-out: Stabilty. It counts as ADME, Microsome.
The nature of series [7]: Cmax in Sprague-Dawley rat at 1 mg/kg, iv measured up to 8 hrs by LC-MS/MS analysis. Also on record: route intravenous, dose 1 mg/kg, time <=8. To be noted: in vivo. In kind it is ADME, organism-based. The method in brief:
as §1

Series [8] is described as follows: AUC infinity in Sprague-Dawley rat at 1 mg/kg, iv measured up to 8 hrs by LC-MS/MS analysis. Also on record: route intravenous, dose 1 mg/kg, time <=8. To be noted: in vivo. In kind it is ADME, organism-based.
The nature of series [9]: Intrinsic clearance in Sprague-Dawley rat liver microsomes at 1 uM preincubated for 5 mins followed by NADPH addition and measured after 30 mins by LC-MS/MS analysis. It counts as ADME, Microsome. To be noted: time 35 min, read-out: CLH. The method, boiled down: (§2)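 Rat liver microsomes 0.2 mg/mL with 1 μM compound, 1 mM EDTA, 0.1 M phosphate pH 7.4; 5 min preincubation, then 1 mM NADPH (final) added, 30 min at 37 °C, 60 rpm. Quenched in cold acetonitrile/internal standard, supernatant by LC-MS/MS against time zero. CLint scaled with 44.8 mg protein/g liver, 40.0 g liver/kg. At least two technical replicates.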

In series [10] the target is Transthyretin (Homo sapiens) (UniProt P02766). In words: Binding affinity to TTR V30M mutant (unknown origin) expressed in Escherichia coli by isothermal titration calorimetry. For orientation: Isothermal titration calorimetry measures the heat released or taken up as one component is titrated into another.
Series [11] is described as follows: Tmax in Sprague-Dawley rat at 1 mg/kg, po measured up to 8 hrs by LC-MS/MS analysis. In kind it is ADME, organism-based. Particulars: in vivo. The method, boiled down: as §1
Series [12] can be described thus: Aqueous solubility of the compound in pH 1.2 JP1 fluid measured after 4 hrs ny HPLC-UV analysis. In kind it is physicochemical. The method, boiled down: (§3)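 Test compound diluted from 10 mM DMSO stock 2:165 into JP 1st fluid (pH 1.2) or JP 2nd fluid (pH 6.8); mixed 4 h at 37 °C with rotation at 1000 rpm, then filtered through 0.45 μm PVDF by centrifugation. At least two technical replicates.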

The nature of series [13]: Elimination half life in Sprague-Dawley rat at 1 mg/kg, iv measured up to 8 hrs by LC-MS/MS analysis. In kind it is ADME, organism-based. To be noted: in vivo, read-out: beta t1/2 (converted). The method in brief:
as §1

Series [14] can be described thus: Permeability of the compound at 10 uM measured after 4 hrs by PAMPA based LC-MS analysis. In kind it is ADME. Particulars: read-out: permeability. The method in brief:
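PAMPA on pre-coated plates: donor 10 μM compound in 5% DMSO/0.1 M phosphate pH 6.4, acceptor 5% DMSO/0.1 M phosphate pH 7.4; 4 h at 37 °C without agitation. Donor, acceptor and initial donor solutions quantified by LC-MS/MS; recovery above 90%. Antipyrine, metoprolol, sulfasalazine as references. At least two technical replicates.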

Series [15] in a line: Volume of distribution at steady state in Sprague-Dawley rat at 1 mg/kg, iv measured up to 8 hrs by LC-MS/MS analysis. It counts as ADME, organism-based. Particulars: in vivo, read-out: Vdss. The method, boiled down:
as §1

The nature of series [16]: Metabolic stability in Sprague-Dawley rat liver microsomes assessed as residual rate at 1 uM preincubated for 5 mins followed by NADPH addition and measured after 30 mins by LC-MS/MS analysis. It counts as ADME, Microsome. To be noted: time 35 min, read-out: Stabilty. The method, boiled down: as §2
The nature of series [17]: Protein binding in Sprague-Dawley rat plasma assessed as unbound fraction at 1 uM measured after 4 hrs by equilibrium dialysis assay. It counts as ADME, cell-free. The method in brief: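 Rat plasma spiked at 1 μM, equilibrium dialysis (8K MWCO) against 0.1 M phosphate pH 7.4 for 4 h at 37 °C, 1000 rpm. Unbound fraction = buffer/plasma concentration ratio. At least two technical replicates.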

The nature of series [18]: Aqueous solubility of the compound in pH 6.8 JP2 fluid measured after 4 hrs by HPLC-UV analysis. It counts as physicochemical. The method, boiled down:
as §3

A short description of series [19]: Cmax in Sprague-Dawley rat at 1 mg/kg, po measured up to 8 hrs by LC-MS/MS analysis. It counts as ADME, organism-based. Also on record: route oral, dose 1 mg/kg, time <=8. Particulars: in vivo. The method in brief: as §1
Series [20] can be described thus: Cmax in Sprague-Dawley rat at 0.1 mg/kg, po measured up to 8 hrs by LC-MS/MS analysis. Particulars: in vivo. It counts as ADME, organism-based. Also on record: route oral, dose 0.1 mg/kg, time <=8. The method, boiled down: as §1
Series [21] can be described thus: Tmax in Sprague-Dawley rat at 0.1 mg/kg, po measured up to 8 hrs by LC-MS/MS analysis. It counts as ADME, organism-based. Particulars: in vivo. The method in brief:
as §1

Series [22] is described as follows: AUC (0 to 8 hrs) in Sprague-Dawley rat at 0.1 mg/kg, po measured up to 8 hrs by LC-MS/MS analysis. In kind it is ADME, organism-based. Further details: route oral, dose 0.1 mg/kg, time <=8. To be noted: in vivo.
The nature of series [23]: Volume of distribution at steady state in Sprague-Dawley rat at 0.1 mg/kg, iv measured up to 8 hrs by LC-MS/MS analysis. It counts as ADME, organism-based. Particulars: in vivo, read-out: Vdss. The method in brief:
as §1

Series [24] in a line: Bioavailability in Sprague-Dawley rat at 0.1 mg/kg, iv measured up to 8 hrs by LC-MS/MS analysis. In kind it is ADME, organism-based. To be noted: in vivo. The method, boiled down:
as §1

The nature of series [25]: AUC (0 to 8 hrs) in Sprague-Dawley rat at 0.1 mg/kg, iv measured up to 8 hrs by LC-MS/MS analysis. To be noted: in vivo. Further details: route intravenous, dose 0.1 mg/kg, time <=8. It counts as ADME, organism-based.
The nature of series [26]: AUC infinity in Sprague-Dawley rat at 0.1 mg/kg, iv measured up to 8 hrs by LC-MS/MS analysis. In kind it is ADME, organism-based. Further details: route intravenous, dose 0.1 mg/kg, time <=8. Particulars: in vivo.
The nature of series [27]: Cmax in Sprague-Dawley rat at 0.1 mg/kg, iv measured up to 8 hrs by LC-MS/MS analysis. It counts as ADME, organism-based. Also on record: route intravenous, dose 0.1 mg/kg, time <=8. Particulars: in vivo. The method in brief: as §1
The nature of series [28]: Elimination half life in Sprague-Dawley rat at 0.1 mg/kg, iv measured up to 8 hrs by LC-MS/MS analysis. In kind it is ADME, organism-based. To be noted: in vivo, read-out: beta t1/2 (converted). The method in brief: as §1
Series [29] can be described thus: Total clearance in Sprague-Dawley rat at 0.1 mg/kg, iv measured up to 8 hrs by LC-MS/MS analysis. In kind it is ADME, organism-based. Particulars: in vivo. The method, boiled down: as §1

Converted amounts (≈) assume the structure as drawn. The source made the active and inactive calls. No cut-off for these calls is given here.

As a reminder, the AUC(0-inf) is the area under the concentration-time curve extrapolated to infinity. Read a high AUC(0-inf) as high exposure. In general, bioavailability refers to dose-corrected exposure relative to a reference, in per cent. A higher bioavailability goes with much systemic uptake. Broadly, the clearance is the volume of plasma or blood freed of the substance per unit of time. By IC50 is commonly meant the concentration needed to halve the response being measured. One may read the Cmax as the maximum level reached in the sampled fluid or tissue. In general, Tmax refers to the time from dosing to the highest level. The solubility is the concentration that dissolves in the medium under given conditions. For orientation: fraction unbound means the share of the substance not bound to proteins or other matrix. By AUC(0-t) is commonly meant the area under the concentration-time curve up to a stated or last time point.

On to `Cc1cc(C(=O)O)cc2c(=O)c3ccccc3oc12`, for which the total exposure AUC(0-inf) stood at 2620 ng·h/mL in [1] and 7520 ng·h/mL in [8]. In addition, the bioavailability in series [2] was determined as 34.9%. In series [3], this compound had a clearance of 2.22 mL/min/kg. Also, the IC50 in series [4] came to 6.5 µM. In addition, the half-life in series [5] was 4.4 h; in [13], 2.4 h. Moreover, the remaining at 0.5 h, 1 µM in series [6] and in series [16] was 88% in each case. Besides, the Cmax is 19200 ng/mL in [7] and 476 ng/mL in series [19]. Besides, the CLint scaled at 1 µM in series [9] was determined as 35.7 mL/min/kg. In series [10], the result was Active. Further, the time to peak (Tmax) in series [11] was determined as 0.25 h. The solubility at 4 h in [12] is 2 µM (≈ 0.508 µg/mL); in series [18], above 100 µM. Further, in [14], the Papp at 4 h, 10 µM amounted to 18 ×10⁻⁶ cm/s. The Vd in series [15] is 0.148 L/kg. Further, the free fraction (fraction unbound) at 4 h, 1 µM in [17] amounted to 0.0073.
In the case of `O=C(O)c1cc(Cl)c2oc3ccccc3c(=O)c2c1`, the total exposure AUC(0-inf) in series [1] was 9190 ng·h/mL; in series [8] it was 13200 ng·h/mL. Moreover, the bioavailability in series [2] was 69.8%. Besides, the clearance in series [3] was 1.27 mL/min/kg. The IC50 in [4] was found to be 6.7 µM. Also, the half-life was 5 h in [5] and 1.7 h in series [13]. For the same compound, the remaining at 0.5 h, 1 µM in series [6] and in [16] was 88% in each case. In addition, the Cmax in series [7] came out at 8650 ng/mL; in series [19] it was 1120 ng/mL. Further, the CLint scaled at 1 µM in series [9] was 37.9 mL/min/kg. For the same compound, in series [10], the outcome was Active. Besides, the Tmax in series [11] came to 2 h. In addition, the solubility at 4 h in [12] was 2.9 µM (≈ 0.797 µg/mL); in series [18], above 100 µM. Moreover, the Papp at 4 h, 10 µM in series [14] stood at 17 ×10⁻⁶ cm/s. Besides, the Vd in series [15] was found to be 0.164 L/kg. In addition, the free fraction (fraction unbound) at 4 h, 1 µM in series [17] was determined as 0.017.
For `O=C(O)c1ccc2nc(-c3cc(Cl)cc(Cl)c3)oc2c1`, the highest concentration (Cmax) in series [20] was 163 ng/mL; in [27], 537 ng/mL. Also, in [21], the Tmax amounted to 8 h. Further, the remaining at 0.5 h, 1 µM in series [6] and in series [16] was 88% in each case. The exposure AUC(0-t) was 956 ng·h/mL in [22] and 1710 ng·h/mL in series [25]. Also, the Vd in series [23] worked out at 0.375 L/kg. The same compound gave a bioavailability in series [24] of 55.8%. The CLint scaled at 1 µM in series [9] was determined as 38.7 mL/min/kg. Further, in series [10], the result was Active. For the same compound, the AUC(0-inf) in series [26] is 4330 ng·h/mL. For the same compound, the solubility at 4 h in series [12] was 0.088 µM (≈ 0.0271 µg/mL); in [18], above 100 µM. Also, in [14], the Papp at 4 h, 10 µM was above 50 ×10⁻⁶ cm/s. Also, in [28], the half-life is 12 h. The compound also gave a clearance in series [29] of 0.383 mL/min/kg. Also, the free fraction (fraction unbound) at 4 h, 1 µM in [17] was found to be 0.0051.
Turning to `Cc1cc(C(=O)O)cc2c1C(=O)c1ccccc1C2=O`, the half-maximal inhibitory concentration (IC50) in series [4] is 13 µM.

For the origin of these results see ChEMBL document CHEMBL4811317, “Inhibitory activities of anthraquinone and xanthone derivatives against transthyretin amyloidogenesis” (Bioorg Med Chem, 2021).
